According to ChEMBL document CHEMBL1130334, “Effect of plasma protein binding on in vivo activity and brain penetration of glycine/NMDA receptor antagonists” (J Med Chem, 1997):

Assays:
Glutamate NMDA receptor = assay: Affinity for the glycine binding site on rat N-methyl-D-aspartate glutamate receptor 1, determined by displacement of the glycine site antagonist [3H]L-689,560 from rat cortical membranes; format: cell membranes, Membrane
Rattus norvegicus = species on record: Rattus norvegicus; assay: Clearance into cortex from rat plasma or PBS; format: ADME, organism-based; conditions: in vivo
Method in brief: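 Rat in situ brain perfusion (Takasato method, Gratton modifications). Compound is dissolved in phosphate-buffered saline and perfused 10 s, or dissolved in rat plasma and perfused 60 s. Drug in cortex is measured and clearance from the perfusate into cortex is calculated (mL s⁻¹ g⁻¹ × 10⁴). Mean with SEM, n = 4.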

Albumin = Albumin (Homo sapiens, UniProt P02768); assay: Human serum albumin index was measured by retention time on an HPLC column containing human albumin
Method in brief: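 HPLC on a column containing human serum albumin. Retention volume of each compound is divided by that of a reference standard and normalized so the standard equals 100.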

[1] = target: Glutamate NMDA receptor (Rattus norvegicus) (UniProt P35439+Q00959+Q00960+Q00961+Q62645+Q8VHN2+Q9R1M7); assay: Protein binding index(PBI) reflects the relative displacement of [3H]glycine from rat cortical membranes in the presence and absence of 0.2% human serum albumin; format: cell membranes; conditions: Membrane
Method in brief: (§1)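 [³H]glycine displacement from rat cortical membranes, with and without 0.2% (w/v) human serum albumin. Separation by centrifugation. Index = IC50 with albumin / IC50 without albumin.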

Mus musculus [2] = assay: Anticonvulsant activity measured by its ability to protect against audiogenic seizure in DBA/2 mice when dosed intraperitoneally 30 min prior to seizure induction.; format: functional; conditions: ip
Method in brief: (§2)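 DBA/2 mice, compound dosed intraperitoneally 30 min before induction of audiogenic seizures. Reported as ED50 (mg/kg and μmol/kg) or as number protected/number tested at a single dose. For some compounds the test was run 10 min after dosing.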

Mus musculus [3] = assay: Ability of intravenously administered compound to prevent seizures, induced by NMDLA (500 mg/kg sc) in mice, in the presence of 100 mg/kg of warfarin; format: functional; conditions: route intravenous
Method in brief: (§3)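 Swiss Webster mice; seizures induced by N-methyl-D,L-aspartate 500 mg/kg sc. Test compound given iv 15 min before NMDLA. Where warfarin is used, it is given iv 15 min before the test compound.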

[4] = Partition coefficient (logP); format: physicochemical; conditions: octanol/water
Method in brief: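 Octanol/pH 7.4 buffer partition; values were either measured or calculated from tables of π values.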

Mus musculus [5] = assay: Ability of intravenously administered compound to prevent seizures, induced by NMDLA (500 mg/kg sc) in mice; format: functional; method in brief: as §3
Mus musculus [6] = assay: Ability of intravenously administered compound to prevent seizures, induced by NMDLA (500 mg/kg sc) in mice, in the presence of 60 mg/kg of warfarin; format: functional; conditions: route intravenous; method in brief: as §3
[7] = Protein binding index(PBI) is the ratio of binding affinities for the displacement of [3H]-glycine from rat cortical membranes in the presence and absence of 0.2% human serum albumin; format: functional, cell membranes; conditions: Membrane; method in brief: as §1
Mus musculus [8] = assay: Anti convulsant activity of compound was measured by its ability to protect against audiogenic seizure in DBA/2 mice when dosed intraperitoneally 30 min prior to seizure induction.; format: functional; conditions: ip; method in brief: as §2
[9] = protein binding index(PBI) is the ratio of binding affinities for the displacement of [3H]- glycine from rat cortical membranes in the presence and absence of 0.2% human serum albumin; format: cell membranes; conditions: Membrane; method in brief: as §1

Sequence of Albumin (P02768 whole entry): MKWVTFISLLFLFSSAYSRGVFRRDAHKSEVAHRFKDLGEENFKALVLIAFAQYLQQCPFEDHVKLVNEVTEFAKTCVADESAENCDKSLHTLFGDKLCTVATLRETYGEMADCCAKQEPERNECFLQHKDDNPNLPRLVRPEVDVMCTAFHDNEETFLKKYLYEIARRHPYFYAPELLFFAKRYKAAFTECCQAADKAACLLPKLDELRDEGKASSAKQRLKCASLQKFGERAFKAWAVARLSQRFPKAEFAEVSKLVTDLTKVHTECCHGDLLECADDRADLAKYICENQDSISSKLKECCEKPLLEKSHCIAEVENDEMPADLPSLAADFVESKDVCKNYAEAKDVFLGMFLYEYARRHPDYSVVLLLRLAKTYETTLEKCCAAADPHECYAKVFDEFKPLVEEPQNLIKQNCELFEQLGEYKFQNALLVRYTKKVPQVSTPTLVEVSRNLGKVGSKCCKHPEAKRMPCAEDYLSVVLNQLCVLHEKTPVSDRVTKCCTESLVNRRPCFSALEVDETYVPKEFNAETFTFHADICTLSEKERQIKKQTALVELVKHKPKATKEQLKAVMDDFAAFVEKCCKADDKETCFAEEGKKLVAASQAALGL

Row | SMILES | IC50 (Glutamate NMDA receptor) [nM] | HSAI (Albumin) | PBI [1] | ED50 (Mus musculus [2]) [mg/kg] | logP [4] | further results
1 | Cc1ccc(-c2c(O)c3ccc(Cl)cc3[nH]c2=O)o1 | 481 | 8 |  |  |  | Cortex_Clearance (Rattus norvegicus): 4.4 ml s-1 (10e4*g)-1
2 | Oc1nc2ccccc2c(O)c1-c1ccccc1 |  |  | 3.1 | 10.9 |  | 
3 | COC(=O)c1c(O)c2ccc(Cl)cc2[nH]c1=O |  | 3 | 5.4 |  |  | Cortex_Clearance (Rattus norvegicus): 2.8 ml s-1 (10e4*g)-1
4 | O=c1[nH]c2cc(Cl)ccc2c(O)c1-c1cccc(Oc2ccccc2)c1 |  | 100 | 94 | 0.88 | 2.9 | ED50 (Mus musculus [3]): 0.64 mg/kg; ED50 (Mus musculus [5]): 3.6 mg/kg; Cortex_Clearance (Rattus norvegicus): 0 ml s-1 (10e4*g)-1; ED50 (Mus musculus [6]): 1.9 mg/kg
5 | COc1ccc(Cc2cccc(-c3c(O)c4ccc(Cl)cc4[nH]c3=O)c2)cc1 | 4.5 | 97 | 193 | 0.7 | 2.81 | 
6 | Oc1nc2cc(Cl)ccc2c(O)c1-c1cccc(Oc2ccsc2)c1 |  |  | 127 | 0.75 |  | 
7 | Oc1nc2cc(Cl)ccc2c(O)c1-c1cccc(Cc2ccccc2)c1 |  |  | 758 | 1.3 |  | 
8 | Oc1nc2cc(Cl)ccc2c(O)c1-c1ccc(Oc2ccccc2)cc1 |  | 159 |  | 8.3 |  | 
9 | C=C(C)COc1cccc(C2=C(O)/C(=C/CC)NC2=O)c1 |  | 13 |  |  |  | PBI [7]: 12.1
10 | NCc1ccc(CC(=O)N[C@H]2C[C@H](C(=O)O)Nc3cc(Cl)cc(Cl)c32)cc1 | 38.5 | 2 | 1.1 | 30 |  | 
11 | COCOc1ccc(Cc2cccc(-c3c(O)c4ccc(Cl)cc4[nH]c3=O)c2)cc1 | 2.2 | 78 |  |  | 3.34 | ED50 (Mus musculus [8]): 0.5 mg/kg
12 | O=c1[nH]c2cc(Cl)c(Cl)c([N+](=O)[O-])c2[nH]c1=O [LICOSTINEL] | 2.8 | 28 |  | 3.3 |  | 
13 | O=c1[nH]c2cc(Cl)ccc2c(O)c1-c1ccccc1 |  | 10 |  |  | 1.6 | PBI [9]: 37; ED50 (Mus musculus [8]): 4.5 mg/kg
14 | O=C1Nc2cc(Cl)ccc2CC1[N+](=O)[O-] (configuration not stated) |  | 7 |  | 13.5 | 0.62 | 
